# Reference: ChEMBL document CHEMBL2331391, “Peroxisome proliferator-activated receptor-γ mediates the anti-inflammatory effect of 3-hydroxy-4-pyridinecarboxylic acid derivatives: synthesis and biological evaluation” (Eur J Med Chem, 2013)
# The source made the active and inactive calls. The rule behind the calls is not given here.
# Legend:
# Macrophage [1] = assay: Antiinflammatory activity in human macrophages assessed as inhibition of LPS-induced IL-8 release at 10 uM preincubated for 30 mins before LPS-challenge measured after 24 hrs post challenge by ELISA; assay type: functional, cell-based
# How it was run: (§1)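 Human blood PBMC-derived macrophages were used after 10 days of culture. Purity >95% (esterase, CD14, morphology). Cells were pretreated 30 min at 37 °C with compound, then given 100 ng/mL LPS (S. enteritidis) for 24 h. TNFα, IL-1β and IL-8 in conditioned medium were measured by ELISA. Working solutions were endotoxin-tested by LAL (<3 pg/mL).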
# Macrophage [2] = assay: Antiinflammatory activity in human macrophages assessed as inhibition of LPS-induced IL-1beta release at 10 uM preincubated for 30 mins before LPS-challenge measured after 24 hrs post challenge by ELISA; assay type: functional, cell-based; how it was run: as §1
# Macrophage [3] = assay: Antiinflammatory activity in human macrophages assessed as inhibition of LPS-induced TNFalpha release at 10 uM preincubated for 30 mins before LPS-challenge measured after 24 hrs post challenge by ELISA; assay type: functional, cell-based; how it was run: as §1
# [4] = Cytotoxicity against human macrophages at 10 '4 uM after 72 hrs by MTT assay; assay type: cell-based; conditions: macrophage
# [5] = Cytotoxicity against human macrophages at 10 '5 uM after 72 hrs by MTT assay; assay type: cell-based; conditions: macrophage
# [6] = Cytotoxicity against human macrophages up to 100 uM after 72 hrs by MTT assay; assay type: cell-based; conditions: macrophage
# Mus musculus [7] = assay: Antiinflammatory activity in DSS-induced C57Bl/6 mouse colitis model assessed as inhibition IL-1beta level in colonic homogenate at 400 mg/kg/day administered intragastrically for 7 days; assay type: functional, organism-based
# How it was run: (§2)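 Male C57Bl/6J mice, 8–10 per group, dosed intragastrically daily for 7 days at 400 mg/kg/day (vehicle 100 µL). From day 2, drinking water carried 3.5% w/vol DSS. Killed 5 days after colitis induction. Full-thickness proximal colon homogenised for MPO activity and IL-1β protein.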
# Mus musculus [8] = assay: Antiinflammatory activity in DSS-induced C57Bl/6 mouse colitis model assessed as inhibition MPO activity in colonic homogenate at 400 mg/kg/day administered intragastrically for 7 days; assay type: functional; how it was run: as §2
# Macrophage [9] = assay: Increase in PPAR-gamma mRNA transcript level in human macrophages at 30 mM by quantitative PCR analysis; assay type: functional, cell-based
# [10] = Antiinflammatory activity in human macrophages assessed as inhibition of LPS-induced IL8 release at 10 '-3 uM preincubated for 30 mins before LPS-challenge measured after 24 hrs post challenge by ELISA (reference value: 7.86 +/-0.17 ng/ml); assay type: functional, Macrophage; how it was run: as §1
# [11] = Antiinflammatory activity in human macrophages assessed as inhibition of LPS-induced IL8 release at 10 '-2 uM preincubated for 30 mins before LPS-challenge measured after 24 hrs post challenge by ELISA (reference value: 7.86 +/-0.17 ng/ml); assay type: functional, Macrophage; how it was run: as §1
# [12] = Antiinflammatory activity in human macrophages assessed as inhibition of LPS-induced IL8 release at 1 uM preincubated for 30 mins before LPS-challenge measured after 24 hrs post challenge by ELISA (reference value: 7.86 +/-0.17 ng/ml); assay type: functional, Macrophage; how it was run: as §1
# [13] = Antiinflammatory activity in human macrophages assessed as inhibition of LPS-induced IL8 release at 5 uM preincubated for 30 mins before LPS-challenge measured after 24 hrs post challenge by ELISA (reference value: 7.86 +/-0.17 ng/ml); assay type: functional, Macrophage; how it was run: as §1
# [14] = Antiinflammatory activity in human macrophages assessed as inhibition of LPS-induced IL8 release at 10 uM preincubated for 30 mins before LPS-challenge measured after 24 hrs post challenge by ELISA (reference value: 7.86 +/-0.17 ng/ml); assay type: functional, Macrophage; how it was run: as §1
# [15] = Antiinflammatory activity in human macrophages assessed as inhibition of LPS-induced IL8 release at 100 uM preincubated for 30 mins before LPS-challenge measured after 24 hrs post challenge by ELISA (reference value: 7.86 +/-0.17 ng/ml); assay type: functional, Macrophage; how it was run: as §1
# [16] = Antiinflammatory activity in human macrophages assessed as inhibition of LPS-induced TNFalpha release at 10 '-3 uM preincubated for 30 mins before LPS-challenge measured after 24 hrs post challenge by ELISA (reference value: 1682 +/-190 ng/ml); assay type: functional, Macrophage; how it was run: as §1
# [17] = Antiinflammatory activity in human macrophages assessed as inhibition of LPS-induced TNFalpha release at 10 '-2 uM preincubated for 30 mins before LPS-challenge measured after 24 hrs post challenge by ELISA (reference value: 1682 +/-190 ng/ml); assay type: functional, Macrophage; how it was run: as §1
# [18] = Antiinflammatory activity in human macrophages assessed as inhibition of LPS-induced TNFalpha release at 1 uM preincubated for 30 mins before LPS-challenge measured after 24 hrs post challenge by ELISA (reference value: 1682 +/-190 ng/ml); assay type: functional, Macrophage; how it was run: as §1
# [19] = Antiinflammatory activity in human macrophages assessed as inhibition of LPS-induced TNFalpha release at 5 uM preincubated for 30 mins before LPS-challenge measured after 24 hrs post challenge by ELISA (reference value: 1682 +/-190 ng/ml); assay type: functional, Macrophage; how it was run: as §1
# [20] = Antiinflammatory activity in human macrophages assessed as inhibition of LPS-induced TNFalpha release at 10 uM preincubated for 30 mins before LPS-challenge measured after 24 hrs post challenge by ELISA (reference value: 1682 +/-190 ng/ml); assay type: functional, Macrophage; how it was run: as §1
# [21] = Antiinflammatory activity in human macrophages assessed as inhibition of LPS-induced TNFalpha release at 100 uM preincubated for 30 mins before LPS-challenge measured after 24 hrs post challenge by ELISA (reference value: 1682 +/-190 ng/ml); assay type: functional, Macrophage; how it was run: as §1
smiles,measurement,setting,value
O=C(O)c1ccncc1O,inhibition,Macrophage [1],inactive
same,inhibition,Macrophage [2],inactive
same,inhibition,Macrophage [3],inactive
same,Activity,[4],Toxic
same,Activity,[5],Toxic
same,Activity,[6],Non-toxic
Nc1ccc(O)c(C(=O)O)c1,inhibition,Mus musculus [7],inactive
same,inhibition,Mus musculus [8],Active
same,Activity,Macrophage [9],Active
Cc1c(O)c(C(=O)O)cc[n+]1C.[Cl-],Activity,[10],7.45 ng/mL
same,Activity,[11],7.23 ng/mL
same,Activity,[12],7.04 ng/mL
same,Activity,[13],7.34 ng/mL
same,Activity,[14],6.4 ng/mL
same,Activity,[15],4.03 ng/mL
same,Activity,[16],1626 ng/mL
same,Activity,[17],1418 ng/mL
same,Activity,[18],1368 ng/mL
same,Activity,[19],1394 ng/mL
same,Activity,[20],1404 ng/mL
same,Activity,[21],901 ng/mL
same,inhibition,Macrophage [1],Active
same,inhibition,Macrophage [2],Active
same,inhibition,Macrophage [3],Active
CC(=O)Oc1ccccc1C(=O)O,inhibition,Macrophage [1],Active
same,inhibition,Macrophage [2],Active
same,inhibition,Macrophage [3],Active
Cc1cc(C(=O)O)c(O)c(CO)n1,inhibition,Macrophage [1],Active
same,inhibition,Macrophage [2],Active
